Test results: ChEMBL document CHEMBL1944509, “Methyl-monofluorination of ibuprofen selectively increases its inhibitory activity toward cyclooxygenase-1 leading to enhanced analgesic activity and reduced gastric damage in vivo” (Bioorg Med Chem Lett, 2011)
Active and inactive are the calls of the source. No cut-off for these calls is given here.

Key:
Rattus norvegicus [1] = test: Antiinflammatory activity in Wistar albino rat assessed as inhibition of carrageenan-induced paw edema at 33.6 mg/kg, ig administered 1 hr before carrageenan challenge measured after 1 to 24 hrs post carrageenan challenge by plethysmometer; format: functional, organism-based
In short: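 Male Wistar albino rats, 140–160 g, eight per group, dosed i.g. as a suspension in 0.5% CMC; controls get 0.5% CMC only. 1 h later, 0.1 ml of 0.1% carrageenan in 0.9% NaCl is injected into the sub-plantar region of the right hind paw. Paw volume is read by plethysmometer hourly to 6 h and at 24 h. Inhibition (%) = (Vc − Vt)/Vc × 100 on mean volume increase; mean ± SEM.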

Rattus norvegicus [2] = test: Antiinflammatory activity in Wistar albino rat assessed as inhibition of carrageenan-induced paw edema at 30 mg/kg, ig administered 1 hr before carrageenan challenge measured after 4 hrs post carrageenan challenge by plethysmometer; format: functional; conditions: po, route intragastric
In short: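 Male Wistar rats (140–160 g), three groups of eight; drug as 0.5% CMC suspension i.g., controls given CMC only. 1 h later, 0.1 ml of 0.1% carrageenan in 0.9% NaCl injected sub-plantar into right hind paw. Paw volume read by plethysmometer hourly to 6 h and at 24 h; inhibition % = (Vc − Vt)/Vc × 100 from mean volume increases; mean ± SEM.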

Mus musculus [3] = test: Analgesic activity in Swiss albino mouse assessed as inhibition of acetic acid-induced writhing at 30 mg/kg, ig administered 1 hr before acetic acid challenge measured 10 mins post acetic acid challenge; format: functional; conditions: po, route intragastric
In short: (§1)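 Male Swiss albino mice (22–24 g), three groups, n = 8; drug suspended in 0.5% CMC given i.g. (0.3 ml/10 g) 1 h before i.p.-unspecified injection of 1% (v/v) acetic acid at 0.1 ml/10 g. Writhes counted for 10 min starting 10 min after acetic acid; activity as percent decrease in writhing versus vehicle control; mean ± SEM, ANOVA then t-test.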

Rattus norvegicus [4] = test: Gastrointestinal toxicity in Wistar rat assessed as ulcerogenic effect at 100 mg/kg, po measured after 17 hrs post treatment (Rvb =0.50 +/- 0.41); format: organism-based; design: dose 100 mg/kg, route oral; conditions: in vivo
In short: (§2)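 Wistar rats, 150–200 g, eight per group, fasted at least 8 h with water ad libitum. Drug is given orally as a 0.5% CMC suspension at 10 ml/kg; controls get 0.5% CMC. Food is returned after 30 min. At 17 h rats are killed with CO₂ and stomachs removed. Damage score is the summed lesion lengths in mm per rat; mean ± SEM.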

[5] = Plasma concentration in ICR mouse at 5 mg/kg, iv after 6 hrs by HPLC/MS/MS analysis; format: ADME, organism-based; design: dose 5 mg/kg, route intravenous
[6] = Drug level in ICR mouse brain at 10 mg/kg, po after 6 hrs by HPLC/MS/MS analysis; format: ADME, organism-based; design: dose 10 mg/kg, route oral; conditions: read-out: Drug uptake
Nucleic Acid [7] = test: Ratio of drug level in brain to plasma in ICR mouse at 5 mg/kg, iv after 4 hrs by HPLC/MS/MS analysis; format: ADME, organism-based; design: dose 5 mg/kg, route intravenous
Nucleic Acid [8] = test: Ratio of drug level in brain to plasma in ICR mouse at 10 mg/kg, po after 6 hrs by HPLC/MS/MS analysis; format: ADME, organism-based; design: dose 10 mg/kg, route oral
[9] = target: Prostaglandin G/H synthase 1 (Homo sapiens, UniProt P23219); test: Inhibition of COX1 in human HEL 92.1.7 cells assessed as thromboxane B2 production incubated for 30 mins before arachidonic acid addition measured after 15 mins by ELISA; format: cell-based
In short: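 HEL92.1.7 cells at 10⁸/ml in fresh medium, incubated with drug (10⁻⁶–10 μM range) for 30 min at 37 °C. TXB₂ is measured in cell-free supernatant by ELISA and expressed as a ratio to vehicle-only cultures; mean ± SD; IC50 from the concentration–response curve.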

Mus musculus [10] = test: Analgesic activity in Swiss albino mouse assessed as inhibition of acetic acid-induced writhing at 33.6 mg/kg, ig administered 1 hr before acetic acid challenge measured 10 mins post acetic acid challenge; format: functional; conditions: po, route intragastric; in short: as §1
Rattus norvegicus [11] = test: Gastrointestinal toxicity in Wistar rat assessed as ulcerogenic effect at 108.8 mg/kg, po measured after 17 hrs post treatment (Rvb =0.50 +/- 0.41); format: organism-based; design: dose 108.8 mg/kg, route oral; conditions: in vivo; in short: as §2
Nucleic Acid [12] = test: Ratio of drug level in brain to plasma in ICR mouse at 10 mg/kg, po after 2 hrs by HPLC/MS/MS analysis; format: ADME, organism-based; design: dose 10 mg/kg, route oral
Nucleic Acid [13] = test: Ratio of drug level in brain to plasma in ICR mouse at 10 mg/kg, po after 4 hrs by HPLC/MS/MS analysis; format: ADME, organism-based; design: dose 10 mg/kg, route oral
[14] = target: T1, Prostaglandin G/H synthase 1 (Ovis aries, UniProt P05979); test: Inhibition of ovine COX1 by EIA
T1 sequence (P05979 whole entry): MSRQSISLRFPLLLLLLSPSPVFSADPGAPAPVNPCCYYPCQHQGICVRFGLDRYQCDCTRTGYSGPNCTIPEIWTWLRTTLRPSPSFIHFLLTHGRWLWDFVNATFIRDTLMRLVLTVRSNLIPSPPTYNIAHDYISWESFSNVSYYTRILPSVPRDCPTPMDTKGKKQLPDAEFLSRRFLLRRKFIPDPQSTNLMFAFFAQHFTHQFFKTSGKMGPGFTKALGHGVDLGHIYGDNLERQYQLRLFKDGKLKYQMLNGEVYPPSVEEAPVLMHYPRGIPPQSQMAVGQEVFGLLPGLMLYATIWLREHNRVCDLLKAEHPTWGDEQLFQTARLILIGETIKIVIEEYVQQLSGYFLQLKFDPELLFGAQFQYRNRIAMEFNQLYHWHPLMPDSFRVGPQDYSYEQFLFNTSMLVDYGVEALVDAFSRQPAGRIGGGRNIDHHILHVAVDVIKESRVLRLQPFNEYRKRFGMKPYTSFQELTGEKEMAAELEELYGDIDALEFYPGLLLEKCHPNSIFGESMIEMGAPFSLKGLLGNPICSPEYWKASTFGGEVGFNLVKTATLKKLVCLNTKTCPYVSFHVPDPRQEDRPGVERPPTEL

Mus musculus [15] = test: Ratio of drug level in brain to plasma in ICR mouse at 10 mg/kg, po

Sequence of Prostaglandin G/H synthase 1 (Homo sapiens, UniProt P23219) (P23219 whole entry): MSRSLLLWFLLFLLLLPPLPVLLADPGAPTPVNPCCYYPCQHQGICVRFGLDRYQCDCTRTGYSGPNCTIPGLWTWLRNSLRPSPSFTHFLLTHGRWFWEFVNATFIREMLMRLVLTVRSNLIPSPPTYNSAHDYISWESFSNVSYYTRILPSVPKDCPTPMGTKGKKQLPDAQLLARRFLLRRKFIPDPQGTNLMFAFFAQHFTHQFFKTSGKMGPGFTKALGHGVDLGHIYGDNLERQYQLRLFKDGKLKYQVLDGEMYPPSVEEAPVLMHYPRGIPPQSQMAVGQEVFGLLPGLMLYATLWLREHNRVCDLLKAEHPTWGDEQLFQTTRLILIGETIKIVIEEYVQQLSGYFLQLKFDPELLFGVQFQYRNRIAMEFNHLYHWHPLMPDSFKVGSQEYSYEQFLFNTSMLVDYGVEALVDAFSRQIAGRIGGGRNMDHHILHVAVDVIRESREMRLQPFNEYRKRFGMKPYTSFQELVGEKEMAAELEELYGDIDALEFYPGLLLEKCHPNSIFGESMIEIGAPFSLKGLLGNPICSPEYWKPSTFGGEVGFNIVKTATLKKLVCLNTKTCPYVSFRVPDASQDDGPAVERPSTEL

## CC(C)Cc1ccc([C@H](C)C(=O)O)cc1 [DEXIBUPROFEN]
Rattus norvegicus [1]
  inhibition: Active
Rattus norvegicus [2]
  inhibition in vivo at 30 mg/kg: 29.5%
Mus musculus [3]
  inhibition in vivo at 30 mg/kg: 68.7%
Rattus norvegicus [4]
  Activity: Toxic
[5]
  concentration at 6 h: 334 ng/mL
[6]
  concentration at 6 h: 43.1 ng/g
Nucleic Acid [7]
  BPR: 0.044 mL/g
Nucleic Acid [8]
  BPR: 0.036 mL/g

## CC(C)Cc1ccc([C@H](CF)C(=O)O)cc1
[9]
  IC50: 1.23 nM
  inhibition: Dose-dependent effect
Rattus norvegicus [1]
  inhibition: Active
Mus musculus [10]
  inhibition in vivo at 33.6 mg/kg: 50%
Rattus norvegicus [11]
  Activity: Toxic
[5]
  concentration at 6 h: 130 ng/mL
Nucleic Acid [12]
  BPR: 0.03 mL/g
Nucleic Acid [13]
  BPR: 0.032 mL/g
[14]
  IC50: 500 nM
Mus musculus [15]
  BPR: 0.025 mL/g
